Assay results taken from ChEMBL document CHEMBL1153789, “The methoxylated flavones eupatorin and cirsiliol induce CYP1 enzyme expression in MCF7 cells” (J Nat Prod, 2009).
pIC50: −log10 of the molar value. Calls of active or inactive are those of the source. The rule behind the calls is not given here.

Experiments:
Assay type in all cases: functional, cell-based
MCF7 [1] = experiment: Induction of CYP1A1 expression in human MCF7 cells at 5 uM after 24 hrs by RT PCR
Summary of the method: (§1)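 MCF7 cells treated 24 h (0, 1.25, 2.5, 5 µM; 10 nM TCDD reference); RT-PCR for CYP1A1, CYP1B1 and β-actin, primers per Döhr et al.; band intensities normalized to β-actin, semiquantitative; gels representative of three individual experiments.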

MCF7 [2] = experiment: Induction of CYP1B1 expression in human MCF7 cells at 5 uM after 24 hrs by RT PCR; summary of the method: as §1
MCF7 [3] = experiment: Antiproliferative activity in human MCF7 cells after 96 hrs by MTT assay in presence of acacetin
MCF7 [4] = experiment: Antiproliferative activity in human MCF7 cells after 96 hrs by MTT assay; conditions: MCF7, 96 h
MCF7 [5] = experiment: Induction of CYP1B1 expression in human MCF7 cells at 1.25 uM after 24 hrs by RT PCR; summary of the method: as §1
MCF7 [6] = experiment: Induction of CYP1A1 expression in human MCF7 cells at 2.5 uM after 24 hrs by RT PCR; summary of the method: as §1
MCF7 [7] = experiment: Induction of CYP1A1 expression in human MCF7 cells after 24 hrs by 7-ethoxyresorufin-O-deethelase assay
Summary of the method: (§2)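 EROD (7-ethoxyresorufin-O-deethylase) activity in MCF7 cells after 24 h exposure to 0.31, 0.625, 1.25, 2.5 µM flavone; 10 nM TCDD positive control, 0.1% DMSO negative control; three replicates. Read-out reflects mainly CYP1A1, with possible CYP1B1 contribution.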

MCF7 [8] = experiment: Induction of CYP1B1 expression in human MCF7 cells after 24 hrs by 7-ethoxyresorufin-O-deethelase assay; summary of the method: as §2
MCF7 [9] = experiment: Induction of CYP1A1 expression in human MCF7 cells at 0.5 uM to 10 uM after 24 hrs by RT PCR and DNA electrophoresis
MCF7 [10] = experiment: Antiproliferative activity in human MCF7 cells at 1.5 uM after 96 hrs by MTT assay
MCF7 [11] = experiment: Induction of CYP1B1 expression in human MCF7 cells at 10 nM after 24 hrs by 7-ethoxyresorufin-O-deethelase assay
Summary of the method: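 MCF7 cells were exposed for 24 h to 0.31, 0.625, 1.25 or 2.5 µM flavone, with 10 nM TCDD as positive control and 0.1% DMSO as negative control. CYP1 activity was read by 7-ethoxyresorufin-O-deethylation (EROD), which is mainly CYP1A1-selective, though CYP1B1 may contribute. The time course used 2.5 µM. Three replicates.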

Compound: COc1cc2oc(-c3ccc(O)c(O)c3)cc(=O)c2c(O)c1OC [CIRSILIOL]
- Activity (MCF7 [1]): inactive
- Activity (MCF7 [2]): Active
- IC25 (MCF7 [3]; MCF7, 96 h): 5 µM
- pIC50 (MCF7 [3]; MCF7, 96 h): 4.82
- IC25 (MCF7 [4]): 0.5 µM
- pIC50 (MCF7 [4]): 5.10
- Activity (MCF7 [5]): Active
- Activity (MCF7 [6]): Active

Compound: COc1ccc(-c2cc(=O)c3c(O)c(OC)c(OC)cc3o2)cc1O [EUPATORIN]
- Activity (MCF7 [1]): Active
- Activity (MCF7 [2]): Active
- Activity (MCF7 [3]): inactive
- pIC50 (MCF7 [4]): 5.15
- Activity (MCF7 [7]): Dose-dependent effect
- Activity (MCF7 [8]): Dose-dependent effect

Compound: O=c1c(O)c(-c2ccc(O)cc2)oc2cc(O)cc(O)c12
- Activity (MCF7 [9]): inactive

Compound: COc1ccc(-c2cc(=O)c3c(O)cc(O)cc3o2)cc1
- Activity (MCF7 [10]): inactive

Compound: Clc1cc2c(cc1Cl)Oc1cc(Cl)c(Cl)cc1O2
- Activity (MCF7 [11]): Active

Compound: O=c1c(O)c(-c2ccc(O)c(O)c2)oc2cc(O)cc(O)c12
- Activity (MCF7 [9]): Active
